# Activity calls are given as the source filed them. The calls are words filed in the database; no cut-off is given here.
# Key:
# [1] = target: T1, Trifunctional purine biosynthetic protein adenosine-3 (Homo sapiens) (UniProt P22102); assay: In vitro inhibitory activity against Glycinamide ribonucleotide transformylase (GAR Tfase+GAR) pre-incubation of 6 hr at 250 uM concentration
# T1 sequence (whole entry): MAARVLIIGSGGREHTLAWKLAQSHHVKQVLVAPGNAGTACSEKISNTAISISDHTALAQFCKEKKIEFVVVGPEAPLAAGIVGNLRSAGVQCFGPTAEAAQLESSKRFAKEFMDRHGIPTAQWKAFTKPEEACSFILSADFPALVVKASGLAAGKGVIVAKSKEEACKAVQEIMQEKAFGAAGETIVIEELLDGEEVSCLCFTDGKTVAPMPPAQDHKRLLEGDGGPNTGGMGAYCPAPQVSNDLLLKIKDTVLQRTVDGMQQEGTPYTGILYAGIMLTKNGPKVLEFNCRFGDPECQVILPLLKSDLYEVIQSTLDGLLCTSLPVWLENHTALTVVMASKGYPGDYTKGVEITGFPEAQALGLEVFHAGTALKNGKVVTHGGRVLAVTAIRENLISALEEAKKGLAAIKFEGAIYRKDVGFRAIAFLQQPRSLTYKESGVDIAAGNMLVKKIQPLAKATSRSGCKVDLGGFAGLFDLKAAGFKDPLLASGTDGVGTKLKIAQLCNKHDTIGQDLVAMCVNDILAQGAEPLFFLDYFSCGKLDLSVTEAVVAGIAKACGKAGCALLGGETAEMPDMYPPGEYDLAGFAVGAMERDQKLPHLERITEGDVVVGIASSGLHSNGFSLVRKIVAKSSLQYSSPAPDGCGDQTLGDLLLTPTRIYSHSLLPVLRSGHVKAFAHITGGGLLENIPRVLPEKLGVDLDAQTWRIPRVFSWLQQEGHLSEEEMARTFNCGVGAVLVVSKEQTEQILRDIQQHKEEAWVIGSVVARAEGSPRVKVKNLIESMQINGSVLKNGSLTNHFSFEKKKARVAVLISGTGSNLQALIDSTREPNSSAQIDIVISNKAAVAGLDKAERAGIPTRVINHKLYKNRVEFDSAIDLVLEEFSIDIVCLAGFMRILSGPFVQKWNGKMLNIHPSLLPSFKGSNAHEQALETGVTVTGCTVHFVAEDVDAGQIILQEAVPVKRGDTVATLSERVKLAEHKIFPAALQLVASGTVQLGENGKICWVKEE
# [2] = target: T1, Trifunctional purine biosynthetic protein adenosine-3 (Homo sapiens); assay: In vitro activity against Glycinamide ribonucleotide transformylase (GAR Tfase) after 3 min at 25 uM
# [3] = target: T1, Trifunctional purine biosynthetic protein adenosine-3 (Homo sapiens); assay: In vitro activity against Glycinamide ribonucleotide transformylase (GAR Tfase) after 30 min at 25 uM
# [4] = target: T1, Trifunctional purine biosynthetic protein adenosine-3 (Homo sapiens); assay: In vitro inhibitory activity against Glycinamide ribonucleotide transformylase (GAR Tfase) after 30 min at 25 uM; Not active
# [5] = target: T1, Trifunctional purine biosynthetic protein adenosine-3 (Homo sapiens); assay: In vitro inhibitory activity against Glycinamide ribonucleotide transformylase (GAR Tfase+GAR) following 3 min pre-incubation at 250 uM concentration
# [6] = target: T1, Trifunctional purine biosynthetic protein adenosine-3 (Homo sapiens); assay: In vitro inhibitory activity against Glycinamide ribonucleotide transformylase (GAR Tfase) after 1 hr at 25 uM
# CCRF-CEM [7] = assay: Cytotoxicity in the absence of thymidine and hypoxanthine against CCRF-CEM cell line; format: functional, cell-based; conditions: Homo sapiens
# How it was run: (§1)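 CCRF-CEM cells were grown in purine- and pyrimidine-free medium, with thymidine and/or hypoxanthine added or omitted as each line specifies. The cytotoxic potency was reported as an IC50 (µM).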
# [8] = target: T1, Trifunctional purine biosynthetic protein adenosine-3 (Homo sapiens); assay: In vitro inhibitory activity against Glycinamide ribonucleotide transformylase (GAR Tfase) following 3 min pre-incubation at 250 uM concentration
# [9] = target: T1, Trifunctional purine biosynthetic protein adenosine-3 (Homo sapiens); assay: In vitro inhibitory activity at 250 uM concentration against Glycinamide ribonucleotide transformylase (GAR Tfase) pre-incubation time (6 hr).
# [10] = target: T1, Trifunctional purine biosynthetic protein adenosine-3 (Homo sapiens); assay: In vitro inhibitory activity against Glycinamide ribonucleotide transformylase (GAR Tfase+GAR) following 30 min pre-incubation at 250 uM concentration
# CCRF-CEM [11] = assay: Cytotoxicity in the presence of thymidine and hypoxanthine against CCRF-CEM cell line; format: functional, cell-based; conditions: Homo sapiens; how it was run: as §1
# [12] = target: T1, Trifunctional purine biosynthetic protein adenosine-3 (Homo sapiens); assay: In vitro inhibitory activity against Glycinamide ribonucleotide transformylase (GAR Tfase) after 3 min at 25 uM; […]
# [13] = target: T2, Bifunctional purine biosynthesis protein ATIC (Homo sapiens, UniProt P31939); assay: In vitro inhibitory activity against Aminoimidazole carboxamide ribonucleotide transformylase pre-incubated for 12 hr at 250 uM; Not active.
# How it was run: (§2)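 The AICAR Tfase assay solution was pre-incubated with inhibitor (250 µM, or 25 µM where the line states) for 12 h at room temperature. The reaction was then started by adding AICAR, and enzyme inhibition was measured.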
# Target sequence in this assay (P31939 whole entry, looked up): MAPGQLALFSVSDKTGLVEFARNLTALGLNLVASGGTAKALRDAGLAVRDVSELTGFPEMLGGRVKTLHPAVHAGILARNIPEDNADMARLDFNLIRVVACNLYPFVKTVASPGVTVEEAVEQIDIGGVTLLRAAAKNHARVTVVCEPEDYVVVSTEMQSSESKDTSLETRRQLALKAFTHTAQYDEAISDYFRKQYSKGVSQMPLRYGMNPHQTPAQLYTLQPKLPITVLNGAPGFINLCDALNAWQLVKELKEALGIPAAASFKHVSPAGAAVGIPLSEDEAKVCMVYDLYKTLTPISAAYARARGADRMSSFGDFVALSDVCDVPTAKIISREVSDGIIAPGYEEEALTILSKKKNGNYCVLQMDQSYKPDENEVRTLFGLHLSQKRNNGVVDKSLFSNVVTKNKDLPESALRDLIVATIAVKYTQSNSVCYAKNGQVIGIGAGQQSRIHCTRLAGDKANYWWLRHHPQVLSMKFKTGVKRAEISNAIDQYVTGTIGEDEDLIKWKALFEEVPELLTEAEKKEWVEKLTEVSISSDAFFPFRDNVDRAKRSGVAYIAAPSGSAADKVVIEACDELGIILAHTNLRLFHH
# CCRF-CEM [14] = assay: Cytotoxicity in the absence of hypoxanthine and presence of thymidine against CCRF-CEM cell line; format: functional, cell-based; conditions: Homo sapiens; how it was run: as §1
# CCRF-CEM [15] = assay: Cytotoxicity in the absence of thymidine and presence of hypoxanthine against CCRF-CEM cell line; format: functional, cell-based; conditions: Homo sapiens; how it was run: as §1
# [16] = target: T2, Bifunctional purine biosynthesis protein ATIC; assay: In vitro inhibitory activity against Aminoimidazole carboxamide ribonucleotide transformylase; how it was run: as §2
# Target sequence in this assay (P31939 whole entry): as the sequence (P31939 whole entry, looked up) above
# [17] = target: T2, Bifunctional purine biosynthesis protein ATIC; assay: In vitro inhibitory activity against Aminoimidazole carboxamide ribonucleotide transformylase pre-incubed for 12 hr at 250 uM; how it was run: as §2
# Target sequence in this assay (P31939 whole entry, looked up): as above
# [18] = target: T1, Trifunctional purine biosynthetic protein adenosine-3 (Homo sapiens); assay: In vitro inhibitory activity against Glycinamide ribonucleotide transformylase (GAR Tfase) after 30 min at 250 uM; Not active
# [19] = target: T1, Trifunctional purine biosynthetic protein adenosine-3 (Homo sapiens); assay: In vitro inhibitory activity against Glycinamide ribonucleotide transformylase (GAR Tfase) after 3 min at 250 uM; Not active
# [20] = target: T1, Trifunctional purine biosynthetic protein adenosine-3 (Homo sapiens); assay: In vitro inhibitory activity against Glycinamide ribonucleotide transformylase (GAR Tfase) after 7 hr at 250 uM
# [21] = target: T1, Trifunctional purine biosynthetic protein adenosine-3 (Homo sapiens); assay: In vitro inhibitory activity against Glycinamide ribonucleotide transformylase (GAR Tfase) after 6 hr at 250 uM; Not active
# [22] = target: T1, Trifunctional purine biosynthetic protein adenosine-3 (Homo sapiens); assay: In vitro inhibitory activity against Glycinamide ribonucleotide transformylase (GAR Tfase) after 1 hr at 25 uM; […]
# [23] = target: T1, Trifunctional purine biosynthetic protein adenosine-3 (Homo sapiens); assay: (§3) In vitro inhibitory activity against Glycinamide ribonucleotide transformylase (GAR Tfase) after 6 hr at 25 uM
# [24] = target: T1, Trifunctional purine biosynthetic protein adenosine-3 (Homo sapiens); assay: In vitro inhibitory activity against Glycinamide ribonucleotide transformylase (GAR Tfase) after 30 min at 25 uM
# [25] = target: T1, Trifunctional purine biosynthetic protein adenosine-3 (Homo sapiens); assay: In vitro inhibitory activity against Glycinamide ribonucleotide transformylase (GAR Tfase) after 3 min at 25 uM
# [26] = target: T1, Trifunctional purine biosynthetic protein adenosine-3 (Homo sapiens); assay: as §3; remark: listed apart in the source
Compound,inhibition [1] [%],inhibition [5] [%],IC50 (CCRF-CEM [7]) [µM],inhibition [8] [%],inhibition [9] [%],inhibition [10] [%],IC50 (CCRF-CEM [11]) [µM],inhibition [13],IC50 (CCRF-CEM [14]) [µM],IC50 (CCRF-CEM [15]) [µM],inhibition [17] [%],further results
COC(=O)c1ccc(CN(CCCc2c(N)nc(N)nc2O)c2cc(F)cc(F)c2[N+](=O)[O-])cc1,6,25,> 100,6,0,12,> 100,inactive,> 100,> 100,,% control activity remaining [2]: 78%; % control activity remaining [3]: 76%; inhibition [4]: inactive; inhibition [6]: 39%; inhibition ([6]; in the assay text read “after 6 hr” for “after 1 hr”): 84%; inhibition [12]: inactive
Nc1nc2ccc(CN(Cc3ccc([N+](=O)[O-])c(F)c3)c3ccc(C(=O)NC(CCC(=O)O)C(=O)O)cc3)cc2c(=O)[nH]1 (configuration not stated),,,,,,,,,,,,Ki [16]: 52 µM
COC(=O)c1ccc(CN(CCc2c(N)nc(N)nc2O)c2cc(F)c([N+](=O)[O-])cc2[N+](=O)[O-])cc1,27,66,1.3,47,2,54,1.1,,1.9,1.7,75,
COC(=O)c1ccc(CN(CCCc2c(N)nc(N)nc2O)c2ccc([N+](=O)[O-])c(F)c2F)cc1,75,82,41,61,41,78,45,,45,55,96,
COC(=O)c1ccc(CN(CCc2c(N)nc(N)nc2O)c2ccc([N+](=O)[O-])c(F)c2F)cc1,67,79,48,68,30,85,67,,61,36,73,
Nc1nc2c(c(=O)[nH]1)C[C@@H](CCc1ccc(C(=O)N[C@@H](CCC(=O)O)C(=O)O)cc1)CN2 [LOMETREXOL],,,0.13,,,,> 100,,0.07,> 100,,
COC(=O)c1ccc(CN(CCc2c(N)nc(N)nc2O)c2cc(F)ccc2[N+](=O)[O-])cc1,47,81,72,78,12,62,72,,66,72,94,
Nc1nc(N)c(CCCNc2cc(F)ccc2[N+](=O)[O-])c(O)n1,,,> 100,86,,,> 100,inactive,> 100,> 100,,inhibition [18]: inactive; inhibition [19]: inactive; inhibition [20]: 64%; inhibition [21]: inactive
Nc1nc(N)c(CCCNc2cc(F)cc(F)c2[N+](=O)[O-])c(O)n1,,,97,80,53,,94,inactive,97,97,,inhibition [18]: inactive; inhibition [19]: inactive; inhibition [21]: inactive
COC(=O)c1ccc(CN(CCCc2c(N)nc(N)nc2O)c2cc(F)ccc2[N+](=O)[O-])cc1,8,75,45,70,0,44,30,inactive,43,55,,
Nc1nc(N)c(CCNc2cc(F)c(F)cc2[N+](=O)[O-])c(O)n1,,,55,,,,58,inactive,43,37,,inhibition [18]: inactive; inhibition [22]: inactive; inhibition [19]: inactive
COC(=O)c1ccc(CN(CCCc2c(N)nc(N)nc2O)c2cc(F)c(F)cc2[N+](=O)[O-])cc1,14,68,59,44,0,54,53,,55,66,94,
COC(=O)c1ccc(CN(CCc2c(N)nc(N)nc2O)c2cc(F)cc(F)c2[N+](=O)[O-])cc1,30,32,> 100,16,0,29,> 100,inactive,91,> 100,,
COC(=O)c1ccc(CN(CCCc2c(N)nc(N)nc2O)c2cc(F)c([N+](=O)[O-])cc2[N+](=O)[O-])cc1,0,64,2.5,46,0,22,3.5,,3.9,4.3,77,% control activity remaining [23]: 65%; % control activity remaining [2]: 83%; % control activity remaining [3]: 77%; inhibition [6]: 2%; inhibition [24]: 83%; inhibition [12]: inactive
Nc1nc(N)c(CCCNc2cc(F)c([N+](=O)[O-])cc2[N+](=O)[O-])c(O)n1,2,100,1,76,39,75,1.2,,1.1,1,64,inhibition [25]: 76%; inhibition [23]: 56%; inhibition [4]: inactive; inhibition [26]: 58%; inhibition [24]: 71%; inhibition [12]: inactive
Nc1nc(N)c(CCCNc2cc(F)c(F)cc2[N+](=O)[O-])c(O)n1,,,97,87,63,,97,,> 100,97,98,inhibition [18]: inactive; inhibition [19]: inactive; inhibition [21]: inactive
COC(=O)c1ccc(CN(CCc2c(N)nc(N)nc2O)c2cc(F)c(F)cc2[N+](=O)[O-])cc1,22,35,12,17,2,31,11,inactive,13,11,,
Nc1nc(O)c2cc(CN(Cc3ccc(F)c([N+](=O)[O-])c3)c3ccc(C(=O)NC(CCC(=O)O)C(=O)O)cc3)ccc2n1 (configuration not stated),,,,,,,,,,,,Ki [16]: 17 µM
